{"source": "paper PMC10937897", "about": "(Sexual Medicine, 2024)", "key": {"PDE11": {"tested_on": "PDE11", "settings": "cited from earlier work"}, "PDE9": {"tested_on": "PDE9", "settings": "cited from earlier work"}, "CYP2C9": {"target": "CYP2C9 (Homo sapiens, UniProt P11712)", "sequence (P11712 whole entry)": "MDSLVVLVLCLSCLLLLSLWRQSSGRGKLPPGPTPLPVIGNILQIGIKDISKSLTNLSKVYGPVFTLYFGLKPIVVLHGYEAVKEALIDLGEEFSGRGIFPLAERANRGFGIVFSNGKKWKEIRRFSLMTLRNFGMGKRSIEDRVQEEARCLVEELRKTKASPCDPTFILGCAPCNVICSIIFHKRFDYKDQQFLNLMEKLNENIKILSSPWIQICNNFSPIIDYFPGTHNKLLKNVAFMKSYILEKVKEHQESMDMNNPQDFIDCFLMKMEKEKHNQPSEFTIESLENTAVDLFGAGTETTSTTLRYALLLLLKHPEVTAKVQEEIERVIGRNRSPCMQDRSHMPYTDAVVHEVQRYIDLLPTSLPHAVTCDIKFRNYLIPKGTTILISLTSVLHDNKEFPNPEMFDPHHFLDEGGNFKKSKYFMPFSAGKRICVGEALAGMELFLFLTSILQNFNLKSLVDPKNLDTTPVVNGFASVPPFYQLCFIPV", "assay": "Preliminary in vitro metabolism study, CYP2C9", "assay_type": "in vitro ADME", "settings": "preliminary previously unreported in vitro study"}, "[1]": {"assay_type": "in vivo, human", "settings": "for AUC0-24 / Cmax / T1/2 / Cmin,ss / Cmax,ss: geometric mean (CV%); for Tmax: median (range); for C24: mean (SD)", "method_in_brief": "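Males took 30 or 60 mg oral test compound once daily for 5 days, fasted, 10 per group. Blood (5 mL) was drawn predose and 0.25–24 h postdose on days 1 and 5, and predose on days 3 and 4. Serum (3500 rpm, 10 min, 4 °C; stored –70 °C) was assayed for parent and M1, M5, M12 by LC-MS/MS MRM, linear 0.5–1000 ng/mL. Parameters came from noncompartmental analysis, reported as geometric mean (CV%), Tmax median (range), C24 mean (SD).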"}, "CYP3A4": {"target": "CYP3A4 (Homo sapiens, UniProt P08684)", "sequence (P08684 whole entry)": "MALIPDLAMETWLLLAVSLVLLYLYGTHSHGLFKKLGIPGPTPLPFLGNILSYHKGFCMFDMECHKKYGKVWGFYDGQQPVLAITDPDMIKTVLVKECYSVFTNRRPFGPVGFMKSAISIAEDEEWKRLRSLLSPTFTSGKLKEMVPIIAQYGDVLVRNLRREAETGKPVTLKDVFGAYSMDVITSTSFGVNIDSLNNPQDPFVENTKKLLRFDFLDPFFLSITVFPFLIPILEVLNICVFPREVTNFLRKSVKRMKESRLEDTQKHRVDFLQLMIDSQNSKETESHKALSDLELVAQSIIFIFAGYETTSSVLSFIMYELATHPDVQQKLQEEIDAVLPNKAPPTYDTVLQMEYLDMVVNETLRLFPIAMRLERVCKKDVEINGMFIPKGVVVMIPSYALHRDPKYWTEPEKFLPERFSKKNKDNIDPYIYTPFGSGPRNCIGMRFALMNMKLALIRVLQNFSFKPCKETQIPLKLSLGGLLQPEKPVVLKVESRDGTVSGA", "assay": "Preliminary in vitro metabolism study, CYP3A4", "assay_type": "in vitro ADME", "settings": "preliminary previously unreported in vitro study"}, "healthy Chinese males": {"tested_on": "healthy Chinese males", "assay": "Safety and tolerability", "assay_type": "in vivo, human", "method_in_brief": "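Healthy Chinese males aged 22–45 y with BMI 19.0–24.0 kg/m2, 10 per group. They took 30 or 60 mg oral test compound tablets once daily for 5 days after an overnight fast, with standardized diets. Monitoring covered physical and ophthalmologic exams, vital signs, 12-lead ECG and labs (hematology, chemistry, coagulation, urinalysis), with a day-8 follow-up. The investigator graded AEs for severity and drug relationship, coded in MedDRA 20.0.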"}, "PDE3": {"tested_on": "PDE3", "settings": "cited from earlier work"}, "PDE6": {"tested_on": "PDE6", "settings": "cited from earlier work"}, "[2]": {"settings": "30 mg oral once daily, day 1, serum, n=10"}, "[3]": {"settings": "30 mg oral once daily, day 5, serum, n=9"}, "[4]": {"settings": "60 mg oral once daily, day 1, serum, n=10"}, "[5]": {"settings": "60 mg oral once daily, day 5, serum, n=10"}, "[6]": {"settings": "30 mg once daily 5 days, n=10, probably or possibly related to the study drug"}, "[7]": {"settings": "60 mg once daily 5 days, n=10, probably or possibly related to the study drug"}, "[8]": {"settings": "5-day once-daily doses at 30 and 60 mg"}}, "note": "Counter-ions that a name gives are not always drawn. Like-named read-outs stand apart in the source and are kept apart here. Marks after values point to notes of the source that are not given here.", "data": [{"compound": "CCCc1nn(C)c2c(=O)[nH]c(-c3cc(S(=O)(=O)N4C[C@@H](C)N[C@@H](C)C4)ccc3OCC)nc12", "note": "[Aildenafil, aildenafil citrate]", "values": [{"measurement": "inhibition ratio relative to similar products", "setting": "PDE11", "result": 0.49}, {"measurement": "inhibition ratio relative to similar products", "setting": "PDE9", "result": 0.06}, {"measurement": "involvement of CYP2C9 in the metabolism", "setting": "CYP2C9", "result": "involvement"}, {"measurement": "AUC0-24", "setting": "[1]; [2]", "result": "313.78 (45.3) h·ng/mL"}, {"measurement": "Cmax", "setting": "[1]; [2]", "result": "81.03 (45.3) ng/mL"}, {"measurement": "T1/2", "setting": "[1]; [2]", "result": "2.75 (21.2) h"}, {"measurement": "Tmax", "setting": "[1]; 30 mg oral once daily, day 1, serum", "result": "1.00 (0.50-2.00) h"}, {"measurement": "C24", "setting": "[1]; 30 mg oral once daily, day 5, serum concentration at 24 hours", "result": "0.92 (148.0)^b ng/mL"}, {"measurement": "AUC0-24", "setting": "[1]; [3]", "result": "346.23 (51.8)^b h·ng/mL"}, {"measurement": "Cmin,ss", "setting": "[1]; [3]", "result": "1.05 (75.7)^b ng/mL"}, {"measurement": "T1/2", "setting": "[1]; [3]", "result": "3.61 (38.1)^b h"}, {"measurement": "Cmax,ss", "setting": "[1]; 30 mg oral once daily, day 5, serum, n=10", "result": "84.61 (55.9) ng/mL"}, {"measurement": "Tmax", "setting": "[1]; 30 mg oral once daily, day 5, serum", "result": "0.75 (0.25-2.00) h"}, {"measurement": "C24", "setting": "[1]; 60 mg oral once daily, day 1, serum concentration at 24 hours", "result": "1.71 (54.1) ng/mL"}, {"measurement": "AUC0-24", "setting": "[1]; [4]", "result": "963.18 (44.8) h·ng/mL"}, {"measurement": "Cmax", "setting": "[1]; [4]", "result": "199.10 (37.8) ng/mL"}, {"measurement": "T1/2", "setting": "[1]; [4]", "result": "3.26 (19.7) h"}, {"measurement": "Tmax", "setting": "[1]; 60 mg oral once daily, day 1, serum", "result": "1.00 (0.50-2.00) h"}, {"measurement": "C24", "setting": "[1]; 60 mg oral once daily, day 5, serum concentration at 24 hours", "result": "3.85 (66.8) ng/mL"}, {"measurement": "AUC0-24", "setting": "[1]; [5]", "result": "1683.67 (45.1) h·ng/mL"}, {"measurement": "Cmax,ss", "setting": "[1]; [5]", "result": "319.71 (23.8) ng/mL"}, {"measurement": "Cmin,ss", "setting": "[1]; [5]", "result": "3.61 (61.3) ng/mL"}, {"measurement": "T1/2", "setting": "[1]; [5]", "result": "3.38 (24.2) h"}, {"measurement": "Tmax", "setting": "[1]; 60 mg oral once daily, day 5, serum", "result": "0.88 (0.50-3.00) h"}, {"measurement": "amount in the blood at 24 hours relative to Cmax", "setting": "[1]; after the first dose, 30 or 60 mg", "result": "less than 1/20"}, {"measurement": "involvement of CYP3A4 in the metabolism", "setting": "CYP3A4", "result": "involvement"}, {"measurement": "Blood glucose: elevated: Cases, No.", "setting": "healthy Chinese males; 30 mg once daily 5 days, n=10", "result": 0, "unit": "No."}, {"measurement": "Blood glucose: elevated: Participants, No. (%)", "setting": "healthy Chinese males; 30 mg once daily 5 days, n=10", "result": "0 (0) No. (%)"}, {"measurement": "Fatigue: Cases, No.", "setting": "healthy Chinese males; 30 mg once daily 5 days, n=10", "result": 0, "unit": "No."}, {"measurement": "Fatigue: Participants, No. (%)", "setting": "healthy Chinese males; 30 mg once daily 5 days, n=10", "result": "0 (0) No. (%)"}, {"measurement": "Head discomfort: Cases, No.", "setting": "healthy Chinese males; 30 mg once daily 5 days, n=10", "result": 0, "unit": "No."}, {"measurement": "Head discomfort: Participants, No. (%)", "setting": "healthy Chinese males; 30 mg once daily 5 days, n=10", "result": "0 (0) No. (%)"}, {"measurement": "Lymphocyte count: decreased: Cases, No.", "setting": "healthy Chinese males; 30 mg once daily 5 days, n=10", "result": 0, "unit": "No."}, {"measurement": "Lymphocyte count: decreased: Participants, No. (%)", "setting": "healthy Chinese males; 30 mg once daily 5 days, n=10", "result": "0 (0) No. (%)"}, {"measurement": "Lymphocyte percentage: decreased: Cases, No.", "setting": "healthy Chinese males; 30 mg once daily 5 days, n=10", "result": 0, "unit": "No."}, {"measurement": "Lymphocyte percentage: decreased: Participants, No. (%)", "setting": "healthy Chinese males; 30 mg once daily 5 days, n=10", "result": "0 (0) No. (%)"}, {"measurement": "Myalgia: Cases, No.", "setting": "healthy Chinese males; 30 mg once daily 5 days, n=10", "result": 0, "unit": "No."}, {"measurement": "Myalgia: Participants, No. (%)", "setting": "healthy Chinese males; 30 mg once daily 5 days, n=10", "result": "0 (0) No. (%)"}, {"measurement": "Chest discomfort: Cases, No.", "setting": "healthy Chinese males; [6]", "result": "1^a No."}, {"measurement": "Chest discomfort: Participants, No. (%)", "setting": "healthy Chinese males; [6]", "result": "1 (10.0)^a No. (%)"}, {"measurement": "Vomiting: Cases, No.", "setting": "healthy Chinese males; [6]", "result": "1^a No."}, {"measurement": "Vomiting: Participants, No. (%)", "setting": "healthy Chinese males; [6]", "result": "1 (10.0)^a No. (%)"}, {"measurement": "Chest discomfort: Cases, No.", "setting": "healthy Chinese males; 60 mg once daily 5 days, n=10", "result": 0, "unit": "No."}, {"measurement": "Chest discomfort: Participants, No. (%)", "setting": "healthy Chinese males; 60 mg once daily 5 days, n=10", "result": "0 (0) No. (%)"}, {"measurement": "Influenza-like illness: Cases, No.", "setting": "healthy Chinese males; 60 mg once daily 5 days, n=10", "result": 1, "unit": "No."}, {"measurement": "Influenza-like illness: Participants, No. (%)", "setting": "healthy Chinese males; 60 mg once daily 5 days, n=10", "result": "1 (10.0) No. (%)"}, {"measurement": "Vomiting: Cases, No.", "setting": "healthy Chinese males; 60 mg once daily 5 days, n=10", "result": 0, "unit": "No."}, {"measurement": "Vomiting: Participants, No. (%)", "setting": "healthy Chinese males; 60 mg once daily 5 days, n=10", "result": "0 (0) No. (%)"}, {"measurement": "Blood glucose: elevated: Cases, No.", "setting": "healthy Chinese males; [7]", "result": "1^a No."}, {"measurement": "Blood glucose: elevated: Participants, No. (%)", "setting": "healthy Chinese males; [7]", "result": "1 (10.0)^a No. (%)"}, {"measurement": "Fatigue: Cases, No.", "setting": "healthy Chinese males; [7]", "result": "2^a No."}, {"measurement": "Head discomfort: Cases, No.", "setting": "healthy Chinese males; [7]", "result": "1^a No."}, {"measurement": "Head discomfort: Participants, No. (%)", "setting": "healthy Chinese males; [7]", "result": "1 (10.0)^a No. (%)"}, {"measurement": "Lymphocyte count: decreased: Cases, No.", "setting": "healthy Chinese males; [7]", "result": "1^a No."}, {"measurement": "Lymphocyte count: decreased: Participants, No. (%)", "setting": "healthy Chinese males; [7]", "result": "1 (10.0)^a No. (%)"}, {"measurement": "Lymphocyte percentage: decreased: Cases, No.", "setting": "healthy Chinese males; [7]", "result": "1^a No."}, {"measurement": "Lymphocyte percentage: decreased: Participants, No. (%)", "setting": "healthy Chinese males; [7]", "result": "1 (10.0)^a No. (%)"}, {"measurement": "fatalities or serious AEs", "setting": "healthy Chinese males; [8]", "result": "no fatalities or serious AEs"}, {"measurement": "impact on heart rate, blood pressure, or visual function", "setting": "healthy Chinese males; [8]", "result": "no clinically significant impact"}, {"measurement": "severity of observed AEs", "setting": "healthy Chinese males; [8]", "result": "mild to moderate"}, {"measurement": "instances of AEs assessed by the investigator to be linked to the study drug", "setting": "healthy Chinese males; both dose groups, 20 participants", "result": 26}, {"measurement": "creatine kinase compared with baseline", "setting": "healthy Chinese males; day 4", "result": "failed to reveal any noteworthy deviations"}, {"measurement": "inhibition ratio relative to similar products", "setting": "PDE3", "result": 0.75}, {"measurement": "inhibition ratio relative to similar products", "setting": "PDE6", "result": 0.30}]}]}
